This note sets out measurements from ChEMBL document CHEMBL5325460, “Versatile anti-infective properties of pyrido- and dihydropyrido[2,3-d]pyrimidine-based compounds” (Bioorg Med Chem, 2023).

Series [1] can be described thus: Cytotoxicity against African green monkey Vero cells assessed as reduction in cell viability measured after 3 days by MTT assay. It counts as toxicity, cell-based. The following applies: chlorocebus sabaeus, time 3 day. The method in brief:
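Vero cells held 3 days with graded doses in RPMI 1640 with 5% FBS. Viability read by MTT colorimetry at 540 nm. CC50 from concentration–response curves against untreated controls; means of at least three independent experiments.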
A general note: Formazan colour is commonly taken as a measure of viable cells.

Series [2] relates to Toxoplasma gondii. The series is described as follows: Antiparasitic activity against Toxoplasma gondii RH tachyzoites infected in African green monkey Vero cells assessed as parasitic growth inhibition incubated for 72 hrs by inverted microscopic analysis. It is filed as functional, organism-based. The method in brief: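 RH-strain tachyzoites grown on Vero host cells in RPMI 1640 with 10% FBS and exposed to a range of concentrations, with atovaquone as positive control. Infected cells counted under an inverted microscope; inhibition % = (1 − infected treated / infected control) × 100. IC50 from concentration–response curves at 72 h; means of at least three independent experiments.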

Series [3] concerns Leishmania major. Put plainly: Antileishmanial activity against Leishmania major promastigotes assessed as parasite growth inhibition measured after 72 hrs by MTT based ELISA reader analysis.
For series [4], the target named is Human immunodeficiency virus type 1 reverse transcriptase (Human immunodeficiency virus 1, UniProt Q72547). The series is described as follows: Inhibition of wild type HIV-1 reverse transcriptase RNase-associated RNase H activity using RNA/DNA template-primer as substrate. The method, boiled down: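 RNase H activity of wild-type RT, run independently of RDDP, with RDS1759 as positive control. Assays in triplicate; IC50 reported ± error.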

Series [5] is described as follows: Selectivity index, ratio of CC50 for cytotoxicity against African green monkey Vero cells to IC50 for antiparasitic activity against Toxoplasma gondii RH tachyzoites infected in African monkey Vero cells. Particulars: read-out: Ratio CC50/IC50. It counts as toxicity, cell-based. The method in brief:
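SI = Vero CC50 (3-day MTT, 540 nm read) divided by T. gondii RH IC50 (Vero host cells, microscopic count of infected cells); both values from concentration–response curves at 72 h.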

The test system of series [6] is Leishmania major. Put plainly: Antileishmanial activity against Leishmania major amastigotes infected in mouse macrophages assessed as parasite growth inhibition measured after 72 hrs by MTT based ELISA reader analysis. It counts as functional, organism-based. Particulars: Macrophage. The method in brief:
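L. major promastigotes from a patient isolate; amastigotes from infected BALB/c mice, grown inside mouse macrophages. Viable parasites read by MTT absorbance at 570 nm.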

Turning to `COc1ccc(C2C3=C(Nc4[nH]c(=O)[nH]c(=O)c42)c2ccccc2C3=O)cc1OC` (stereo not drawn), the CC50 (commonly the concentration giving 50% cytotoxicity) at 72 h in series [1] was found to be 8.03 µM. Further, the concentration for half-maximal inhibition (IC50) – broadly, the concentration that inhibits the measured activity by half – was 7.31 µM in series [2], greater than 31 µM in series [3], 20.3 µM in series [4] and 6.94 µM in series [6]. Also, the selectivity ratio in series [5] amounted to 1.1.
Take `COc1ccc(-c2c3c(nc4[nH]c(=O)[nH]c(=O)c24)-c2ccccc2C3=O)cc1OC`: in series [1], the 50% cytotoxic concentration (CC50) at 72 h was found to be 0.87 µM. In addition, the concentration for half-maximal inhibition (IC50) in series [2] turned out to be 1.12 µM; in series [3], 29.4 µM; in series [6], 6.73 µM. The selectivity ratio in series [5] was 0.78.
Taken in the same sequence, the figures for `COc1cc(C2C3=C(Nc4[nH]c(=O)[nH]c(=O)c42)c2ccccc2C3=O)cc(Br)c1OC` (stereo not drawn) were 0.5 µM, 0.73 µM, greater than 25.9 µM, 16.4 µM and 0.69.
Taken in the same sequence, the figures for `COc1cc(-c2c3c(nc4[nH]c(=O)[nH]c(=O)c24)-c2ccccc2C3=O)cc(Br)c1OC` were 2.31 µM, 1.87 µM, 26 µM, 16.2 µM and 1.24.
Take `CCOC(=O)C(=O)CC(=O)/C=C/c1cccn1Cc1ccccc1Cl`: in series [4], the half-maximal inhibitory concentration (IC50) stood at 8.7 µM.
Turning to `COc1cc(C2C3=C(Nc4[nH]c(=O)[nH]c(=O)c42)c2ccccc2C3=O)cc(OC)c1OC` (stereo not drawn), the 50% cytotoxic concentration (CC50) at 72 h in series [1] was determined as 2.1 µM. Also, the IC50 was 2.77 µM in series [2], greater than 28.8 µM in series [3], 21.5 µM in series [4] and 21.2 µM in series [6]. In addition, in series [5], the selectivity ratio came to 0.76.
Take `COc1cc(C2C3=C(Nc4[nH]c(=O)[nH]c(=O)c42)c2ccccc2C3=O)cc(I)c1OC` (stereo not drawn): the cytotoxic concentration (CC50) at 72 h in series [1] is 0.42 µM. Besides, the IC50 in series [2] was 0.47 µM; in series [3], greater than 23.6 µM; in series [6] it was 14 µM. Moreover, the selectivity ratio in series [5] stood at 0.89.
For the molecule `O=C1C2=C(Nc3[nH]c(=O)[nH]c(=O)c3C2c2cccc(Br)c2)c2ccccc21` (stereo not drawn), the half-maximal cytotoxic concentration (CC50) at 72 h in series [1] amounted to 16.1 µM. Besides, the IC50 in series [2] turned out to be 11.4 µM; in series [3], 11.6 µM; in series [6], 36.5 µM. Besides, in series [5], the selectivity ratio was determined as 1.42.
As to `COc1cc(C2C3=C(Nc4[nH]c(=O)[nH]c(=O)c42)c2ccccc2C3=O)cc(OC)c1O` (stereo not drawn), in series [1], the cytotoxic concentration (CC50) at 72 h was determined as 6.08 µM. The half-inhibitory concentration (IC50) in series [2] is 11 µM; in series [3] it was 31.7 µM; in series [4], 17.1 µM; in series [6], 21.2 µM. Further, in series [5], the selectivity ratio came out at 0.55.
`COc1ccc(C2C3=C(Nc4[nH]c(=O)[nH]c(=O)c42)c2ccccc2C3=O)cc1F` (stereo not drawn): the half-maximal cytotoxic concentration (CC50) at 72 h in series [1] is 7.16 µM. For the same molecule, the IC50 was 9.71 µM in series [2], 7.16 µM in series [3] and 16.9 µM in series [6]. Besides, the selectivity ratio in series [5] turned out to be 0.74.
`COc1cc(-c2c3c(nc4[nH]c(=O)[nH]c(=O)c24)-c2ccccc2C3=O)cc(OC)c1OC`: in series [1], the CC50 at 72 h turned out to be 2.02 µM. In addition, the IC50 is 2.09 µM in series [2], greater than 29 µM in series [3] and 5.8 µM in series [6]. Further, the selectivity ratio in series [5] came out at 0.97.
Regarding `COc1cc(C2C3=C(Nc4[nH]c(=O)[nH]c(=O)c42)c2ccccc2C3=O)cc(Cl)c1OC` (stereo not drawn), in series [1], the 50% cytotoxic concentration (CC50) at 72 h stood at 0.3 µM. Further, the concentration for half-maximal inhibition (IC50) was 0.41 µM in series [2], greater than 28.6 µM in series [3] and 6.17 µM in series [6]. Further, the selectivity ratio in series [5] is 0.73.
`O=C1C2=C(Nc3[nH]c(=O)[nH]c(=O)c3C2c2cccc(O)c2)c2ccccc21` (stereo not drawn): the CC50 at 72 h in series [1] was determined as 9.46 µM. In addition, the IC50 is 23.7 µM in series [2], greater than 34.8 µM in series [3], 93.4 µM in series [4] and 27 µM in series [6]. Moreover, the selectivity ratio in series [5] came out at 0.4.
Regarding `COc1ccc(C2C3=C(Nc4[nH]c(=O)[nH]c(=O)c42)c2ccccc2C3=O)cc1Br` (stereo not drawn), the cytotoxic concentration (CC50) at 72 h in series [1] was determined as 1.73 µM. In addition, the IC50 is 1.81 µM in series [2], greater than 27.6 µM in series [3] and 1.9 µM in series [6]. Further, in series [5], the selectivity ratio stood at 0.96.
Taken in the same sequence, the figures for `COc1cc(-c2c3c(nc4[nH]c(=O)[nH]c(=O)c24)-c2ccccc2C3=O)cc(Cl)c1OC` were 0.85 µM, 0.69 µM, 28.2 µM, 18.6 µM and 1.23.
Consider `COc1ccc(-c2c3c(nc4[nH]c(=O)[nH]c(=O)c24)-c2ccccc2C3=O)cc1F`, for which the cytotoxic concentration (CC50) at 72 h in series [1] amounted to 4.11 µM. Also, the IC50 in series [2] is 9.25 µM; in series [3] it was 6.68 µM; in series [6] it was 15.7 µM. Besides, the selectivity ratio in series [5] worked out at 0.44.
For `COc1ccc(C2C3=C(Nc4[nH]c(=O)[nH]c(=O)c42)c2ccccc2C3=O)cc1O` (stereo not drawn), in series [1], the 50% cytotoxic concentration (CC50) at 72 h amounted to 8.99 µM. Besides, the concentration for half-maximal inhibition (IC50) was 11.4 µM in series [2], greater than 32.1 µM in series [3], greater than 100 µM in series [4] and 21.3 µM in series [6]. Also, in series [5], the selectivity ratio was 0.79.
As for `COc1ccc(-c2c3c(nc4[nH]c(=O)[nH]c(=O)c24)-c2ccccc2C3=O)cc1Br`, the CC50 at 72 h in series [1] is 9.55 µM. Further, the IC50 stood at 11.8 µM in series [2], 25.1 µM in series [3] and 35.8 µM in series [6]. In addition, the selectivity ratio in series [5] is 0.91.
Taken in the same sequence, the figures for `COc1ccc(C2C3=C(Nc4[nH]c(=O)[nH]c(=O)c42)c2ccccc2C3=O)cc1C` (stereo not drawn) were 2.89 µM, 9.81 µM, greater than 32.3 µM, 22.2 µM and 0.3.
In the case of `O=C1C2=C(Nc3[nH]c(=O)[nH]c(=O)c3C2c2ccc(O)c(O)c2)c2ccccc21` (stereo not drawn), the CC50 at 72 h in series [1] is 7.03 µM. Also, the half-maximal inhibitory concentration (IC50) was 9.99 µM in series [2], greater than 33.3 µM in series [3], 11.2 µM in series [4] and greater than 33.3 µM in series [6]. Also, in series [5], the selectivity ratio is 0.7.
On to `COc1cc(C2C3=C(Nc4[nH]c(=O)[nH]c(=O)c42)c2ccccc2C3=O)ccc1O` (stereo not drawn), for which the half-maximal cytotoxic concentration (CC50) at 72 h in series [1] was determined as 6.16 µM. The half-inhibitory concentration (IC50) was 8.35 µM in series [2], 35.4 µM in series [3], greater than 100 µM in series [4] and 21.3 µM in series [6]. In addition, in series [5], the selectivity ratio turned out to be 0.74.
For `O=C1C2=C(Nc3[nH]c(=O)[nH]c(=O)c3C2c2ccc(O)cc2)c2ccccc21` (stereo not drawn), the CC50 at 72 h in series [1] is 3.95 µM. Also, the IC50 in series [2] is 20 µM; in series [3], greater than 34.8 µM; in series [4] it was greater than 100 µM; in series [6], 22 µM. In addition, the selectivity ratio in series [5] turned out to be 0.2.
Turning to `COc1cc(-c2c3c(nc4[nH]c(=O)[nH]c(=O)c24)-c2ccccc2C3=O)cc(I)c1OC`, the CC50 at 72 h in series [1] came to 2.22 µM. Further, the values for the IC50 in series [2], in series [3] and in series [6] were 2.47 µM, 23 µM and 15.4 µM, respectively. Moreover, the selectivity ratio in series [5] turned out to be 0.9.
Consider `C[C@@H]1[C@H](O)[C@@H](C)/C=C/C=C/C=C/C=C/C=C/C=C/C=C/[C@H](O[C@@H]2O[C@H](C)[C@@H](O)[C@H](N)[C@@H]2O)C[C@@H]2O[C@](O)(C[C@@H](O)C[C@@H](O)[C@H](O)CC[C@@H](O)C[C@@H](O)CC(=O)O[C@H]1C)C[C@H](O)[C@H]2C(=O)O` [AMPHOTERICIN B], for which, in series [3], the IC50 amounted to 0.83 µM.
For `O=C1C(O)=C([C@H]2CC[C@H](c3ccc(Cl)cc3)CC2)C(=O)c2ccccc21` [ATOVAQUONE], the CC50 at 72 h in series [1] is 9.5 µM. Further, the half-inhibitory concentration (IC50) in series [2] was found to be 0.07 µM. The selectivity ratio in series [5] worked out at 136.
